Results as given in ChEMBL document CHEMBL1800016, “Novel thiazolidinedione derivatives with anti-obesity effects: dual action as PTP1B inhibitors and PPAR-γ activators” (Bioorg Med Chem Lett, 2010).
Active and inactive are the calls of the source. No cut-off for these calls is given here.

How the values were obtained:
[1] = molecular target: T1, Tyrosine-protein phosphatase non-receptor type 1 (Homo sapiens, UniProt P18031); test: Inhibition of PTP1B expressed in Escherichia coli assessed as p-nitrophenol release from pNPP substrate preincubated for 10 mins
T1 sequence (P18031 whole entry): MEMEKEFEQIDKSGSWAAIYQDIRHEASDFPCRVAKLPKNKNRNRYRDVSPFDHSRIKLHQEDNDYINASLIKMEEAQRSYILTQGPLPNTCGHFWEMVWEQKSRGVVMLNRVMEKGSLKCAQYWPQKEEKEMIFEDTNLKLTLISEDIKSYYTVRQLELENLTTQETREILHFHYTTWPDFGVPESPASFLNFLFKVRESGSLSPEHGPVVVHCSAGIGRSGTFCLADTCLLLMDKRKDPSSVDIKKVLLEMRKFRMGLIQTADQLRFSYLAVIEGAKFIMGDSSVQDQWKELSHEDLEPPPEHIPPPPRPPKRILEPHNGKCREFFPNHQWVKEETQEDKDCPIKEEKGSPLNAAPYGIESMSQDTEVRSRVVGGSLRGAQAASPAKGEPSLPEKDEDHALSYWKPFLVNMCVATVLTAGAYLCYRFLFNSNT
Summary of the method: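 IC50 values against the PTP panel, with enzymes prepared as described in the supplementary material. Values are means ± SD of two or more experiments.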

[2] = molecular target: T2, Peroxisome proliferator-activated receptor gamma (Homo sapiens) (UniProt P37231); test: Agonist activity at PPARgamma expressed in HepG2 cells co-expressing PPRE assessed as concentration required for maximal activation after 24 hrs by luciferase reporter gene assay; format: functional, cell-based
T2 sequence (whole entry): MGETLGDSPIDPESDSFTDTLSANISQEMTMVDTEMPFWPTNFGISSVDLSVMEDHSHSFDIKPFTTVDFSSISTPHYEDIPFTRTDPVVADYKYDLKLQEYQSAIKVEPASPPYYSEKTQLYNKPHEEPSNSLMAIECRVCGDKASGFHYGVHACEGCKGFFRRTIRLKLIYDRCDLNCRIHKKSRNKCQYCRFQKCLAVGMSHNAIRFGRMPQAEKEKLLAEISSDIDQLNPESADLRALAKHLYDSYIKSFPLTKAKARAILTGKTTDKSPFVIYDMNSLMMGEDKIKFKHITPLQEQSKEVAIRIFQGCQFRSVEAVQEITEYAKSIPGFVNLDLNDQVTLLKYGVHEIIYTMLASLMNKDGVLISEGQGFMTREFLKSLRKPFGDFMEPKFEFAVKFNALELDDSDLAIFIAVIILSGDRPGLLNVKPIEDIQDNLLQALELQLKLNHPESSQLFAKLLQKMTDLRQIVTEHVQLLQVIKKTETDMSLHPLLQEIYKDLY

[3] = molecular target: T3, Peroxisome proliferator-activated receptor gamma (Homo sapiens, UniProt P37231); test: Agonist activity at PPARgamma expressed in HepG2 cells co-expressing PPRE assessed as transcriptional activation after 24 hrs by luciferase reporter gene assay; format: functional, cell-based
T3 sequence (P37231 whole entry): T2 sequence (whole entry)
Summary of the method: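 HepG2 cells were transfected with a PPRE-driven luciferase reporter plus CMV-βGal. The basic luciferase reporter without a PPRE site served as the negative control. Compounds were added 6 h after transfection. Cells were lysed 24 h later. Luciferase activity was read on a luminometer and normalized to β-galactosidase for transfection efficiency. Two independent experiments; error as SEM.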

Mus musculus [4] = test: Antiobesity activity in high fat diet-fed diabetic C57BL/6J Jms Slc mouse model assessed as reduction in body weight at 2.6 mg/day administered with food for 4 weeks; format: functional
Summary of the method: (§1)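 DIO male C57BL/6J Jms Slc mice were fed a 45%-fat HFD for 8 wk, then HFD with 0.1% w/w compound in feed (about 2.6 mg/day/mouse) for 4 wk. A 10%-fat LFD lean group ran throughout. Measures were weight gain, feed efficiency (weight gain/kcal ×100), and epididymal and retroperitoneal fat pad weights. n = 8/group; mean ± SEM; one-way ANOVA.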

Mus musculus [5] = test: Antiobesity activity in high fat diet-fed diabetic C57BL/6J Jms Slc mouse model assessed as weight gain/kcal at 2.6 mg/day administered with food for 4 weeks; format: functional; summary of the method: as §1
Mus musculus [6] = test: Antiobesity activity in high fat diet-fed diabetic C57BL/6J Jms Slc mouse model assessed as decrease in epididymal fat at 2.6 mg/day administered with food for 4 weeks; format: functional; summary of the method: as §1
Mus musculus [7] = test: Antiobesity activity in high fat diet-fed diabetic C57BL/6J Jms Slc mouse model assessed as decrease in retroperitoneal fat at 2.6 mg/day administered with food for 4 weeks; format: functional; summary of the method: as §1
Mus musculus [8] = test: Antiobesity activity in high fat diet-fed diabetic C57BL/6J Jms Slc mouse model assessed as decrease in total cholesterol level in serum at 2.6 mg/day administered with food for 4 weeks; format: functional
Summary of the method: (§2)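 DIO mice were fed HFD for 8 wk, then HFD containing 0.1% w/w compound (about 2.6 mg/day/mouse) for 4 wk. At the end of feeding, mice were deprived of food overnight. Serum total cholesterol, triglyceride and NEFA were then measured. Values are mean ± SEM.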

Mus musculus [9] = test: Antiobesity activity in high fat diet-fed diabetic C57BL/6J Jms Slc mouse model assessed as decrease in serum triglyceride level at 2.6 mg/day administered with food for 4 weeks; format: functional; summary of the method: as §2
Mus musculus [10] = test: Antiobesity activity in high fat diet-fed diabetic C57BL/6J Jms Slc mouse model assessed as decrease in non-esterified free fatty acid level in serum at 2.6 mg/day administered with food for 4 weeks; format: functional; summary of the method: as §2
Mus musculus [11] = test: Antidiabetic activity in high fat diet-fed diabetic C57BL/6J Jms Slc mouse model assessed as normalization of blood glucose level at 2.6 mg/day administered with food for 4 weeks measured 60 mins after last dose by glucose tolerance test; format: functional, organism-based
Summary of the method: (§3)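 Mice were male C57BL/6J Jms Slc, 5 wk old after 1 wk acclimatization. They were fed a 45%-fat HFD for 8 wk, then HFD with compound mixed in (1.0 g/kg diet, about 2.6 mg/day/mouse, 78 mg/day/kg) for 4 wk. Each mouse was fasted 6 h from the start of the light cycle and fasting glucose was measured. Glucose 1.0 g/kg was then given i.p., with readings at 60 and 90 min.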

Mus musculus [12] = test: Antidiabetic activity in high fat diet-fed diabetic C57BL/6J Jms Slc mouse model assessed as normalization of blood glucose level at 2.6 mg/day administered with food for 4 weeks measured 90 mins after last dose by glucose tolerance test; format: functional, organism-based; summary of the method: as §3
[13] = molecular target: T4, Tyrosine-protein phosphatase non-receptor type 1 (Homo sapiens) (UniProt P18031); test: Competitive inhibition of PTP1B expressed in Escherichia coli
T4 sequence (whole entry): T1 sequence (P18031 whole entry)

Mus musculus [14] = test: Toxicity in high fat diet-fed diabetic C57BL/6J Jms Slc mouse model assessed as dark-brownish spots in liver at 4.8 mg/day administered with food for 4 weeks; conditions: in vivo, po, 672 h

IC50 [1] [µM]	Compound	further results
6	O=C1NC(=O)/C(=C/c2ccc(OCc3ccc(NC(=O)c4cccc(C(F)(F)F)c4)cc3)cc2OCc2ccc(C(F)(F)F)cc2)S1	–
19	O=C1NC(=O)/C(=C/c2ccc(OCc3ccc(S(=O)(=O)N4CCOCC4)cc3)cc2OCc2ccc(C(F)(F)F)cc2)S1	–
12	O=C1NC(=O)/C(=C/c2ccc(OCc3ccccn3)cc2OCc2ccc(C(F)(F)F)cc2)S1	–
136	O=C(O)COc1cc(OCc2ccccc2)ccc1/C=C1\SC(=O)NC1=O	–
4	O=C1NC(=O)/C(=C/c2ccc(OCc3ccccc3)cc2OCc2ccc(C(F)(F)F)cc2)S1	–
4	O=C1NC(=O)/C(=C/c2ccc(OCc3ccc(F)cc3)cc2OCc2ccc(C(F)(F)F)cc2)S1	–
12	O=C1NC(=O)/C(=C/c2ccc(OCc3cccnc3)cc2OCc2ccc(C(F)(F)F)cc2)S1	–
33	CC(=O)Nc1ccc(COc2cc(OS(=O)(=O)c3ccc(C)cc3)ccc2/C=C2\SC(=O)NC2=O)cc1	–
2	Cc1ccc(S(=O)(=O)Oc2cc(OCc3cc(C(F)(F)F)cc(C(F)(F)F)c3)c(/C=C3\SC(=O)NC3=O)cc2Br)cc1	–
9	O=C1NC(=O)/C(=C/c2ccc(OCc3ccc(F)cc3)cc2OCc2ccccc2)S1	–
11	Cc1ccc(S(=O)(=O)Oc2ccc(/C=C3\SC(=O)NC3=O)c(OCc3ccc(NC(=O)c4cccc(C(F)(F)F)c4)cc3)c2)cc1	–
10	O=C1NC(=O)/C(=C/c2ccc(OCc3ccccc3)cc2OCc2ccccc2)S1	–
2.3	Cc1ccc(S(=O)(=O)Oc2ccc(/C=C3\SC(=O)NC3=O)c(OCc3ccc(C(F)(F)F)cc3)c2)cc1	–
9	O=C1NC(=O)/C(=C/c2ccc(OCc3ccccc3)cc2OCc2ccc(F)cc2)S1	–
14	O=C1NC(=O)/C(=C/c2ccc(OS(=O)(=O)c3ccc(Br)cc3)cc2OCc2ccc(S(=O)(=O)N3CCOCC3)cc2)S1	–
8	O=C1NC(=O)/C(=C/c2ccc(OCc3ccc(F)cc3)cc2OCc2ccc(F)cc2)S1	–
1.4	O=C1NC(=O)/C(=C/c2cc(Br)c(OCc3ccc(C(F)(F)F)cc3)cc2OCc2ccc(C(F)(F)F)cc2)S1	–
16	Cc1ccc(S(=O)(=O)Oc2ccc(/C=C3\SC(=O)NC3=O)c(OS(=O)(=O)c3ccc(C)cc3)c2)cc1	–
9	O=C1NC(=O)/C(=C/c2ccc(OCc3ccc(C(F)(F)F)cc3)cc2OCc2ccc(C(F)(F)F)cc2)S1	–
6	O=C1NC(=O)/C(=C/c2ccc(OS(=O)(=O)c3ccc(Br)cc3)cc2OCc2ccc(C(F)(F)F)cc2)S1	–
–	O=C1NC(=O)/C(=C/c2cc(Br)ccc2OCc2cc(C(F)(F)F)cc(C(F)(F)F)c2)S1	Activity [2]: 4 µM; EC50 [3]: 0.87 µM; Activity (Mus musculus [4]): 2.16 g; feed efficiency (Mus musculus [5]): 0.68 g/100 kcal; Activity (Mus musculus [6]): 1.27 g; Activity (Mus musculus [7]): 0.42 g; Activity (Mus musculus [8]): 125 mg/dL; Activity (Mus musculus [9]): 78 mg/dL; Activity (Mus musculus [10]): 0.22 mM; Activity (Mus musculus [11]): Active; Activity (Mus musculus [12]): Active; inhibition [13]: Active; Activity (Mus musculus [14]): Toxic
